Source: ChEMBL document CHEMBL1122079, “Tryptophan analogues. 1. Synthesis and antihypertensive activity of positional isomers” (1982)

Experiments:
Rattus norvegicus [1] = test: Antihypertensive activity in renal hypertensive rats 8 hr after oral administration (10 mg/Kg); format: functional
Outline: (§1)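 Renal hypertensive rats (5 or 10 per group), 10 mg/kg given orally. Systolic pressure measured indirectly by tail occluding cuff with pulse sensor, once before dosing as control and again at 1, 2, 4, 6 and 8 h. Values are changes in mean systolic pressure from control (mmHg). Significance of control vs posttreatment assessed by Wilcoxon's signed rank test (p < 0.05).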

Rattus norvegicus [2] = test: Antihypertensive activity in renal hypertensive rats 2 hr after oral administration (10 mg/Kg); format: functional; outline: as §1
Rattus norvegicus [3] = test: Antihypertensive activity in renal hypertensive rats 1 hr after oral administration (10 mg/Kg); format: functional; outline: as §1
Rattus norvegicus [4] = test: Antihypertensive activity in renal hypertensive rats 6 hr after oral administration (10 mg/Kg); format: functional; outline: as §1
Rattus norvegicus [5] = test: Antihypertensive activity in renal hypertensive rats 4 hr after oral administration (10 mg/Kg); format: functional; outline: as §1
Felis catus [6] = test: Control blood pressure in normotensive anesthetized cat at dose 10 mg/Kg iv
Felis catus [7] = test: Change in blood pressure in normotensive anesthetized cat.; format: functional
Outline: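 Normotensive cats of either sex (2-4 kg) anesthetized with α-chloralose (80 mg/kg iv). Trachea, femoral artery and jugular vein cannulated. Compound given iv at 10 mg/kg, with 1 mg/kg iv used in one case. Mean blood pressure recorded by pressure transducer before and 30 min after dosing, reported as decrease in mmHg.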

| SMILES | BP (Rattus norvegicus [1]) [mmHg] | BP (Rattus norvegicus [2]) [mmHg] | BP (Rattus norvegicus [3]) [mmHg] | BP (Rattus norvegicus [4]) [mmHg] | BP (Rattus norvegicus [5]) [mmHg] | control BP (Felis catus [6]) [mmHg] | BP (Felis catus [7]) [mmHg] |
| --- | --- | --- | --- | --- | --- | --- | --- |
| COc1ccc2[nH]cc(C(CN)CO)c2c1.O=C(O)C(=O)O (centres undefined) | 0 | -15 | -13 | -8 | 4 | – | – |
| COC(=O)C(CN)c1c[nH]c2ccc(Br)cc12.Cl (centres undefined) | 7 | -10 | -6 | 8 | 6 | 125 | -35 |
| Cl.NCC(C(=O)O)c1c[nH]c2ccc(Br)cc12 (centres undefined) | 0 | -5 | -12 | 5 | 0 | 115 | -15 |
| CCCCCOC(=O)C(CN)c1c[nH]c2ccc(OC)cc12.Cl (centres undefined) | -4 | -11 | -7 | -11 | -3 | 148 | 2 |
| CCOC(=O)C(CN)c1c[nH]c2ccc(OC)cc12.Cl (centres undefined) | -3 | -4 | -5 | -2 | 4 | 160 | 0 |
| COC(=O)C(CN)c1c(C)[nH]c2ccc(OC)cc12.Cl (centres undefined) | -3 | -2 | 2 | -8 | -8 | 164 | 1 |
| COC(=O)C(CN)c1c[nH]c2ccccc12.Cl (centres undefined) | -7 | -9 | -7 | -6 | -9 | 156 | -53 |
| COC(=O)C(CN)c1cn(C)c2ccc(OC)cc12.Cl (centres undefined) | 7 | -6 | -5 | 1 | 3 | 165 | 20 |
| COC(=O)C(CN)c1c[nH]c2ccc(O)cc12.Cl (centres undefined) | 7 | 1 | 7 | 0 | 4 | 135 | -85 |
| CCCOc1ccc2[nH]cc(C(CN)C(=O)OC)c2c1.Cl (centres undefined) | 5 | 6 | -6 | 9 | 8 | 150 | – |
| COc1ccc2[nH]cc(C(CN)C(=O)O)c2c1 (centres undefined) | -2 | -10 | -1 | -6 | 2 | 142 | -5 |
| COC(=O)CC(CN)c1c[nH]c2ccc(OC)cc12 (centres undefined) | -12 | -15 | -14 | -13 | -6 | 166 | -25 |
| CCOC(=O)C(N)Cc1c[nH]c2ccc(O)cc12 (centres undefined) | 1 | -5 | -14 | 2 | 2 | 156 | -24 |
| NC(Cc1c[nH]c2ccc(O)cc12)C(=O)O (centres undefined) | -1 | -5 | -9 | 6 | 0 | 162 | -24 |
| NCC(C(=O)O)c1c[nH]c2ccccc12 (centres undefined) | -8 | -8 | -6 | -13 | -10 | 153 | -10 |
| CCOC(=O)CC(c1nnn[nH]1)c1c[nH]c2cc(Cl)ccc12 (centres undefined) | -11 | 2 | -5 | -17 | -4 | 175 | -20 |
| CCOC(=O)CC(c1nnn[nH]1)c1c[nH]c2cc(OC)c(OC)cc12 (centres undefined) | -14 | -15 | -11 | -25 | -20 | 164 | -6 |
| COC(=O)CC(CN)c1c[nH]c2cc(Cl)ccc12 (centres undefined) | -6 | -4 | 2 | -11 | -3 | 158 | -10 |
| CCOC(=O)CC(CNC(C)=O)c1c[nH]c2ccccc12 (centres undefined) | -2 | -11 | -8 | -6 | -7 | 169 | -21 |
| COC(=O)C(CN(C)C)c1c[nH]c2ccc(OC)cc12.O=C(O)C(=O)O (centres undefined) | 13 | -2 | -9 | 14 | 1 | 167 | -35 |
| COC(=O)C(CN)c1c[nH]c2cc(Cl)ccc12.Cl (centres undefined) | -7 | -23 | -14 | -15 | -17 | 140 | -7 |
| COC(=O)C(CN)c1c[nH]c2ccc(Cl)cc12.Cl (centres undefined) | 5 | -5 | -8 | 2 | 0 | 160 | -61 |
| NCC(C(=O)O)c1c[nH]c2ccc(F)cc12 (centres undefined) | 0 | -26 | -19 | -15 | -27 | 180 | -25 |
| NCC(c1nnn[nH]1)c1c[nH]c2ccccc12 (centres undefined) | 2 | 1 | 8 | 5 | 8 | 155 | -5 |
| COC(=O)C(N)Cc1c[nH]c2ccc(OC)cc12 (centres undefined) | -1 | 4 | -7 | 4 | -8 | 136 | -12 |
| CCOC(=O)C(CNC(C)=O)c1cn(C(=O)OCC)c2cccc(Cl)c12 (centres undefined) | 2 | -1 | -8 | 0 | 3 | 183 | 11 |
| COC(=O)C(c1c[nH]c2ccc(OC)cc12)C(C)N (centres undefined) | 2 | -3 | -6 | 3 | -3 | – | – |
